From ChEMBL document CHEMBL2169798, “Discovery of a Plasmodium falciparum glucose-6-phosphate dehydrogenase 6-phosphogluconolactonase inhibitor (R,Z)-N-((1-ethylpyrrolidin-2-yl)methyl)-2-(2-fluorobenzylidene)-3-oxo-3,4-dihydro-2H-benzo[b][1,4]thiazine-6-carboxamide (ML276) that reduces parasite growth in vitro” (J Med Chem, 2012)
In brackets after ≈: the same amount, converted by molar mass. Each block holds one compound with its values, some of them ahead of it. Activity calls are given as the source filed them. No cut-off for these calls is given here.

What was measured:
[1] = Drug degradation in PBS buffer assessed as compound depletion at pH 7.4 after 30 mins by RP-LCMS analysis in presence of glutathione; assay type: physicochemical; conditions: pH 7.4, 0.5 h
How it was run: (§1)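 Compound from a 1 mM DMSO stock, final 10 μM with 1% DMSO, in PBS pH 7.4 with 5 equivalents glutathione (from a 10 mM PBS stock), shaken in capped glass vials at 23 °C. Aliquots were analysed by RP-HPLC-MS on a C18 column at 0, 0.5, 1, 2, 4, 6, 18 and […]. Percent remaining versus 0 h was taken from peak AUC.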

[2] = Chemical stability in PBS buffer at pH 7.4 at 10 uM up to 18 hrs by RP-LCMS analysis in presence of glutathione; assay type: physicochemical; conditions: pH 7.4, 18 h; how it was run: as §1
[3] = Drug degradation in PBS buffer assessed as compound depletion at pH 7.4 after 24 hrs by RP-LCMS analysis in presence of glutathione; assay type: physicochemical; conditions: PBS buffer with glutathione, read-out: Drug metabolism; how it was run: as §1
[4] = Aqueous solubility in PBS buffer at pH 7.4; assay type: physicochemical
Plasma [5] = experiment: Plasma protein binding in human at 10 uM; assay type: ADME, cell-free
Liver = experiment: Stability in mouse liver microsomes assessed as compound remaining after 1 hr; assay type: ADME, Microsome
[6] = Permeability of the compound at donor pH 6.2 by PAMPA; assay type: ADME
[7] = Permeability of the compound at donor pH 7.4 by PAMPA; assay type: ADME
[8] = molecular target: T1, Glucose-6-phosphate 1-dehydrogenase (Plasmodium falciparum, UniProt Q25856); experiment: Inhibition of Plasmodium falciparum glucose-6-phosphate dehydrogenase after 2 hrs by resazurin/diaphorasecoupled assay
T1 sequence (Q25856 whole entry): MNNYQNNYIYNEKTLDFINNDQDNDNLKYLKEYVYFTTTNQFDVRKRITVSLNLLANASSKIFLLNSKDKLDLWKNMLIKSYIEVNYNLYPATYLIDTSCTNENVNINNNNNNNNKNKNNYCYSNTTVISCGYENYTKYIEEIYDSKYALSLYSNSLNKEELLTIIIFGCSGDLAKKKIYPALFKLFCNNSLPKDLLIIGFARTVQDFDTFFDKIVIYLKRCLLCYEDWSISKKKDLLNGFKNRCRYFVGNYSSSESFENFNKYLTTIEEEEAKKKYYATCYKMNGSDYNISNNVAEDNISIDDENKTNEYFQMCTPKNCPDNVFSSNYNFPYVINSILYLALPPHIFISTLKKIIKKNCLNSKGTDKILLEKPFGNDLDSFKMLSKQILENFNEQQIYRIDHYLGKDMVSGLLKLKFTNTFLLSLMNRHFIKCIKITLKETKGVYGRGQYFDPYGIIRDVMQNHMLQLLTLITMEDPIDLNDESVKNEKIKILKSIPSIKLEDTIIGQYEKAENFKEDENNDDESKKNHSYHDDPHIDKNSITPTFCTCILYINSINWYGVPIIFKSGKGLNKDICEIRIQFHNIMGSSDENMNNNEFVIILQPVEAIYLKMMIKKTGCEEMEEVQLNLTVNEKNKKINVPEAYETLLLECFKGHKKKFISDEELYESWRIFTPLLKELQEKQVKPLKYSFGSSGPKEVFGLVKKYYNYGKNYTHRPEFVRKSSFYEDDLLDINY

Plasma [9] = experiment: Stability in human plasma assessed as compound remaining after 3 hrs; assay type: ADME, cell-free
Plasma [10] = experiment: Plasma protein binding in human at 1 uM; assay type: ADME, cell-free
[11] = Aqueous solubility in pION's buffer at pH 7.4; assay type: physicochemical
[12] = Aqueous solubility in pION's buffer at pH 5; assay type: physicochemical
Plasmodium falciparum [13] = experiment: Mixed type inhibition of Plasmodium falciparum glucose-6-phosphate dehydrogenase-6-phosphogluconolactonase using NADP+ as substrate by Lineweaver-Burk plot analysis
How it was run: (§2)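 PfGluPho at 0.2 μg/mL final, with 0.005% Tween 20, 3.3 mM MgCl2, 1 mM TCEP and 0.05 M Tris. G6P was varied at 5 μM NADP+; NADP+ was varied at 25 μM G6P. Compound was titrated at the same time. NADPH fluorescence (ex340/em460) was followed for 10 min and initial slopes taken. Lineweaver-Burk plots gave Km and Vmax, and α came from a rate equation.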

Plasma [14] = experiment: Plasma protein binding in mouse at 10 uM; assay type: ADME, cell-free
[15] = molecular target: Glucose-6-phosphate 1-dehydrogenase (Homo sapiens, UniProt P11413); experiment: Inhibition of human glucose-6-phosphate dehydrogenase after 90 mins by resazurin/diaphorasecoupled assay
Chain of Glucose-6-phosphate 1-dehydrogenase (Homo sapiens, UniProt P11413) (P11413 whole entry): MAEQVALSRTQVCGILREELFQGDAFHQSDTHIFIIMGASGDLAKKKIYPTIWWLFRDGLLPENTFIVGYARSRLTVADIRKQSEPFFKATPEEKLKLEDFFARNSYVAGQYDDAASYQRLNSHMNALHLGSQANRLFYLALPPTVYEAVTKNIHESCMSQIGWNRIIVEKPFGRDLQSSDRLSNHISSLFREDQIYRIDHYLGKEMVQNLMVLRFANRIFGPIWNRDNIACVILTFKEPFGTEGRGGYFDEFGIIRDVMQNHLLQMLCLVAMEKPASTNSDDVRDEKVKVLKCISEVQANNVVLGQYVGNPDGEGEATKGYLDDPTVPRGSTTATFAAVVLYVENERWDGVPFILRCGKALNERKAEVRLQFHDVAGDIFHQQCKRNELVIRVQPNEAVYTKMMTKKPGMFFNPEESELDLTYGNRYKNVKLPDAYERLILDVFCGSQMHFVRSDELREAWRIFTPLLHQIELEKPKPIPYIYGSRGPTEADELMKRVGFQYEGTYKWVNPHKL
How it was run: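 Dose response with a top final concentration of […] and 0.8% final DMSO, in 50 mM Tris pH 7.5, 0.005% Tween 20 and 1 mg/mL BSA. The enzyme solution held 0.05 μg/mL hG6PD. The substrate solution held 0.64 mM G6P, 12 μM NADP+, 6.6 mM MgCl2, 2 U/mL diaphorase and 0.28 mM resazurin.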

Plasmodium falciparum [16] = experiment: Competitive inhibition of Plasmodium falciparum glucose-6-phosphate dehydrogenase-6-phosphogluconolactonase using glucose-6-phosphate as substrate by Lineweaver-Burk plot analysis; how it was run: as §2
Plasma [17] = experiment: Plasma protein binding in mouse at 1 uM; assay type: ADME, cell-free
Hepatocyte = experiment: Toxicity against Fa2N-4 immortalized human hepatocytes; assay type: cell-based; conditions: read-out: LC50 (the source's name)
[18] = molecular target: T1, Glucose-6-phosphate 1-dehydrogenase; experiment: Inhibition of Plasmodium falciparum glucose-6-phosphate dehydrogenase after 45 mins by orthogonal assay
How it was run: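 Direct NADPH read without coupling: PfGluPho (0.4 μg/mL enzyme solution) in 50 mM Tris pH 7.5, 0.005% Tween 20, 1 mg/mL BSA; substrate 40 μM G6P, 6 μM NADP+, 6.6 mM MgCl2.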

Plasmodium falciparum [19] = experiment: Antimalarial activity against chloroquine-sensitive Plasmodium falciparum 3D7 cells assessed as Plasmodium falciparum growth inhibition after 72 hrs by isotopic drug sensitivity assay; assay type: functional, organism-based; conditions: 3D7, 72 h
How it was run: (§3)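 Infected RBCs plated at 0.25% parasitemia (>70% rings), 1.25% hematocrit, hypoxanthine-free medium; serial compound concentrations, chloroquine control. 48 h incubation, then 0.5 μCi 3H-hypoxanthine for another 24 h. Cells harvested on glass fibre filters, radioactivity counted as growth measure. IC50 by non-linear regression; run twice, each in triplicate.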

Plasmodium falciparum [20] = experiment: Antimalarial activity against chloroquine-resistant Plasmodium falciparum Dd2 cells assessed as Plasmodium falciparum growth inhibition after 72 hrs by isotopic drug sensitivity assay; assay type: functional, organism-based; conditions: Dd2, 72 h; how it was run: as §3
Liver microsomes = experiment: Stability in human liver microsomes assessed as compound remaining after 1 hr; assay type: ADME, Microsome
[21] = Permeability of the compound at donor pH 5 by PAMPA; assay type: ADME
[22] = Aqueous solubility in pION's buffer at pH 6.2; assay type: physicochemical
Plasma [23] = experiment: Stability in mouse plasma assessed as compound remaining after 3 hrs; assay type: ADME, cell-free
[24] = Blood brain barrier permeability of the compound at pH 7.4 by PAMPA; assay type: ADME

Drug metabolism [1]: Active | Stability [2]: Stable | degraded at 24 h [3]: 97%
Compound: C=C(CC)C(=O)c1ccc(OCC(=O)O)c(Cl)c1Cl [ETHACRYNIC ACID]

Compound: CCN1CCC[C@@H]1CNC(=O)c1ccc2c(c1)NC(=O)/C(=C/c1ccccc1F)S2
solubility [4]: 166 µM (≈ 70.6 µg/mL) | PPB (Plasma [5]): 97.98% | Stability (Liver): 37.57% | permeability [6]: 737 ×10⁻⁶ cm/s | permeability [7]: 806 ×10⁻⁶ cm/s | IC50 [8]: 900 nM | Stability (Plasma [9]): 90.98% | PPB (Plasma [10]): 98.39% | solubility [11]: 69 µM (≈ 29.4 µg/mL) | solubility [12]: > 296 µM | inhibition (Plasmodium falciparum [13]): Active | PPB (Plasma [14]): 98.34% | IC50 [15]: > 80000 nM | inhibition (Plasmodium falciparum [16]): Active | PPB (Plasma [17]): 98.95% | CC50 (Hepatocyte): > 50000 nM | IC50 [18]: 1900 nM | IC50 (Plasmodium falciparum [19]): 2340 nM | IC50 (Plasmodium falciparum [20]): 3710 nM | Stability (Liver microsomes): 60.53% | permeability [21]: 29 ×10⁻⁶ cm/s | solubility [22]: > 296 µM | Stability (Plasma [23]): 80.84% | permeability [24]: 233 ×10⁻⁶ cm/s
